Measured values as given in ChEMBL document CHEMBL1156237, “Antiviral activity of benzimidazole derivatives. II. Antiviral activity of 2-phenylbenzimidazole derivatives” (Bioorg Med Chem, 2010).
Activity calls are given as the source filed them. No rule for the calls is given here.

Columns and labels:
Yellow fever virus = assay: Antiviral activity against Yellow fever virus 17D infected in BHK cells assessed as protection from virus-induced cytopathogenicity after 3 to 4 days by MTT method; format: functional, organism-based
[1] = tested on: Vesicular stomatitis virus; assay: Antiviral activity against VSV Indiana lab infected in african green monkey Vero cells after 2 days by plaque reduction assay; format: functional, organism-based
[2] = Cytotoxicity against african green monkey Vero cells; format: cell-based; details: chlorocebus sabaeus
In short: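 Vero 76 monolayers exposed to serial compound dilutions, run in parallel on the same 24-well plates as the plaque-reduction assays. CC50 is the concentration reducing viability of mock-infected cells by 50%.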

Human alphaherpesvirus 1 = assay: Antiviral activity against HSV1 KOS infected in african green monkey Vero cells after 3 days by plaque reduction assay; format: functional, organism-based; details: Human alphaherpesvirus 1, KOS, 72 h
In short: (§1)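 Plaque reduction assay. Vero 76 cells at 2 × 10^5/well, grown overnight to confluence in D-MEM with 10% FBS. Infected 2 h with 50–100 PFU/well, unadsorbed virus removed. Overlay of D-MEM with 1% inactivated FBS and 0.75% methylcellulose, with or without serial compound dilutions. Incubated at 37 °C for 3 days (HSV-1 KOS, CVB-2 Ohio-1) or 5 days (RSV A2). Fixed and stained with crystal violet in 50% ethanol; plaques counted; EC50 by linear regression.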

[3] = tested on: Human immunodeficiency virus 1; assay: Antiviral activity against HIV1 3B infected in human MT4 cells assessed as protection from virus-induced cytopathogenicity after 4 days by MTT method; format: functional, organism-based
In short: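 MT-4 cells, 1 × 10^4/well in RPMI with or without serial compound dilutions, infected with HIV-1 IIIB, 100 CCID50 (m.o.i. 0.01). Protection from virus-induced cytopathogenicity read by MTT.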

[4] = Cytotoxicity against BHK cells after 48 to 96 hrs by MTT assay; format: cell-based, Mesocricetus auratus; details: hamster
In short: (§2)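 Cell seeding: MDBK at 6 × 10^5 cells/mL in MEM-E with 10% horse serum and 1 mM Na pyruvate; BHK at 1 × 10^6 cells/mL in MEM-E with 10% FBS. Serial compound dilutions, 37 °C, 5% CO2. Viability of mock-infected cells by MTT after 48–96 h; CC50 is the concentration reducing viability by 50%.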

Poliovirus 1 = assay: Antiviral activity against Polio virus type1 Sabin strain Chat infected in african green monkey Vero cells after 2 days by plaque reduction assay; format: functional, organism-based, Human poliovirus 1 strain Sabin; details: Enterovirus C, 48 h
[5] = Cytotoxicity against MDBK cells after 48 to 96 hrs by MTT assay; format: cell-based, Bos taurus; details: cattle, MDBK cells; in short: as §2
[6] = tested on: Bovine viral diarrhea virus 1; assay: Antiviral activity against Bovine viral diarrhea virus NADL infected in MDBK cells assessed as protection from virus-induced cytopathogenicity after 3 to 4 days by MTT method; format: functional, organism-based, Bovine viral diarrhea virus 1-NADL; details: Bovine viral diarrhea virus isolates and strains, MDBK
In short: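 Cytopathogenicity protection assay. MDBK cells at 3 × 10^4/well, grown overnight to confluence. Infected with BVDV NADL at m.o.i. 0.01 in MEM-E with 0.5% inactivated FBS, 1 mM Na pyruvate and 1% kanamycin. Serial compound dilutions added after 1 h. After 3–4 days at 37 °C, viability read by MTT; EC50 is the concentration giving 50% protection.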

[7] = Cytotoxicity against human MT4 cells after 96 hrs by MTT assay; format: cell-based; details: MT4 cells
In short: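 Exponentially growing MT-4 cells at 1 × 10^5 cells/mL in RPMI-1640 with 10% FCS, exposed to serial compound dilutions at 37 °C, 5% CO2. Viability by MTT after 96 h; CC50 is the concentration reducing viability of mock-infected cells by 50%.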

Vaccinia virus = assay: Antiviral activity against Vaccinia virus Elstree-Lister infected in african green monkey Vero cells after 3 days by plaque reduction assay; format: functional, organism-based; details: Orthopoxvirus vaccinia, 72 h
Coxsackievirus B2 = assay: Antiviral activity against Human coxsackievirus B2 Ohio-1 infected in african green monkey Vero cells after 3 days by plaque reduction assay; format: functional, organism-based, Coxsackievirus B2 (strain Ohio-1); details: Enterovirus B, Vero, 72 h; in short: as §1
[8] = tested on: Respiratory syncytial virus; assay: Antiviral activity against RSV A2 infected in african green monkey Vero cells after 5 days by plaque reduction assay; format: functional, organism-based; details: human respiratory syncytial virus, A2, Vero, 120 h; in short: as §1

Row | Compound | EC50 (Yellow fever virus) | Activity [1] | CC50 [2] | EC50 (Human alphaherpesvirus 1) | Activity [3] | CC50 [4] | EC50 (Poliovirus 1) | CC50 [5] | EC50 [6] | CC50 at 96 h [7] | EC50 (Vaccinia virus) | EC50 (Coxsackievirus B2) | EC50 [8]
1 | Fc1cccc(F)c1-c1nc2cc(Cl)c(Cl)cc2[nH]1 | > 100 µM | inactive | > 100 µM | > 100 µM | inactive | > 100 µM | > 100 µM | 43 µM | > 43 µM | 17 µM | > 100 µM | 30 µM | > 100 µM
2 | O=[N+]([O-])c1ccccc1-c1nc2ccccc2[nH]1 | > 100 µM | inactive | > 100 µM | > 100 µM | inactive | > 100 µM | > 100 µM | > 100 µM | > 100 µM | 60 µM | > 100 µM | > 100 µM | 40 µM
3 | O=[N+]([O-])c1ccc(-c2nc3cc(C(F)(F)F)ccc3[nH]2)c([N+](=O)[O-])c1 | > 8 µM | inactive | 25 µM | > 25 µM | inactive | 8 µM | > 25 µM | 16 µM | > 16 µM | 9 µM | > 25 µM | 9 µM | > 25 µM
4 | O=[N+]([O-])c1ccc(-c2nc3cc(C(F)(F)F)ccc3n2C2CCCCC2)cc1 | > 100 µM | inactive | > 100 µM | > 100 µM | inactive | > 100 µM | > 100 µM | 68 µM | 60 µM | 49 µM | 87 µM | 45 µM | > 100 µM
5 | COc1ccc(-c2nc3cc(C(F)(F)F)ccc3[nH]2)cc1 | > 100 µM | inactive | 15 µM | > 15 µM | inactive | > 100 µM | > 15 µM | > 100 µM | 1 µM | 2 µM | > 15 µM | 7 µM | > 15 µM
6 | COc1ccc(-c2nc3cc(C(C)=O)ccc3[nH]2)c(OC)c1 | > 100 µM | inactive | > 100 µM | > 100 µM | inactive | > 100 µM | > 100 µM | > 100 µM | 42 µM | > 100 µM | > 100 µM | > 100 µM | > 100 µM
7 | COc1ccc(-c2nc3cc(C(F)(F)F)ccc3[nH]2)c(N)c1 | 20 µM | inactive | 50 µM | > 50 µM | inactive | ≥ 100 µM | 18 µM | 4 µM | > 4 µM | 5 µM | > 50 µM | 6 µM | > 50 µM
8 | COc1ccc(-c2nc3cc([N+](=O)[O-])ccc3[nH]2)c(OC)c1 | > 100 µM | inactive | > 100 µM | > 100 µM | inactive | > 100 µM | > 100 µM | > 100 µM | 45 µM | > 100 µM | > 100 µM | > 100 µM | > 100 µM
9 | COc1ccc(-c2nc3cc(Cl)c(Cl)cc3[nH]2)cc1 | > 18 µM | inactive | 30 µM | 20 µM | inactive | 18 µM | > 30 µM | 2.5 µM | > 2.5 µM | 1 µM | > 30 µM | 10 µM | > 30 µM
10 | COc1ccc(-c2nc3cc(Cl)c(Cl)cc3[nH]2)c([N+](=O)[O-])c1 | > 80 µM | inactive | 80 µM | > 80 µM | inactive | 80 µM | > 80 µM | 28 µM | > 28 µM | 2 µM | > 80 µM | > 80 µM | > 80 µM
11 | COc1ccc(-c2nc3cc(C(F)(F)F)ccc3[nH]2)c(OC)c1OC | > 32 µM | inactive | 70 µM | > 70 µM | inactive | 32 µM | 42 µM | > 100 µM | > 100 µM | 93 µM | > 70 µM | 16 µM | > 70 µM
12 | Fc1ccc(-c2nc3cc(C(F)(F)F)ccc3[nH]2)cc1 | > 25 µM | inactive | 60 µM | > 60 µM | inactive | 25 µM | > 60 µM | 19 µM | > 19 µM | 22 µM | 8 µM | 13 µM | > 60 µM
13 | COc1ccc(-c2nc3cc([N+](=O)[O-])ccc3[nH]2)c(OC)c1OC | > 100 µM | inactive | > 100 µM | > 100 µM | inactive | > 100 µM | > 100 µM | > 100 µM | > 100 µM | > 100 µM | > 100 µM | > 100 µM | > 100 µM
14 | COc1ccc(-c2nc3cc(Cl)c(Cl)cc3[nH]2)c(N)c1 | > 100 µM | inactive | 75 µM | > 75 µM | inactive | > 100 µM | > 75 µM | 6.5 µM | > 6.5 µM | 3 µM | > 75 µM | > 75 µM | > 75 µM
15 | O=[N+]([O-])c1ccc(-c2nc3ccccc3[nH]2)c([N+](=O)[O-])c1 | > 100 µM | inactive | > 100 µM | 25 µM | inactive | > 100 µM | > 100 µM | 20 µM | > 20 µM | 7 µM | > 100 µM | 40 µM | > 100 µM
16 | COc1cc(-c2nc3cc(C(F)(F)F)ccc3[nH]2)cc(OC)c1OC | > 31 µM | inactive | 29 µM | > 29 µM | inactive | 31 µM | > 29 µM | 18 µM | > 18 µM | 4 µM | > 29 µM | 11 µM | > 29 µM
17 | O=[N+]([O-])c1ccc(-c2nc3cc(C(F)(F)F)ccc3[nH]2)cc1 | > 18 µM | inactive | 45 µM | > 45 µM | inactive | 18 µM | > 45 µM | 6 µM | > 6 µM | 6 µM | 4 µM | 12 µM | > 45 µM
18 | COc1ccc(-c2nc3cc(C(F)(F)F)ccc3[nH]2)c([N+](=O)[O-])c1 | > 100 µM | inactive | 20 µM | > 20 µM | inactive | 100 µM | > 20 µM | 55 µM | > 55 µM | 85 µM | > 20 µM | > 20 µM | > 20 µM
